# m5-HT2A agonist = mouse Htr2a agonists via beta-arrestin recruitment, primary screen, cell-based, luminescence. actives 0.66% (n = 360,000). CHO-K1 mHTR2A beta-arrestin complementation; percent of 30 µM serotonin response. activation, % at 7.6 µM. AID 624169, 2012;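 active = activation above a run cutoff, the mean activation of all tested compounds plus 3 SD, cut at about 14% in these data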;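 note: 0% = plate median of compound wells and 100% = 30 µM serotonin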
# MC4R antag cAMP = MC4R antagonists of cAMP signaling, primary screen, cell-based, TR-FRET, antagonist arm of biased-ligand search | Melanocortin receptor 4 (Homo sapiens), P32245 | inhibition, % at 6.5 µM | actives 0.48% (n = 360,000) | MC4R-expressing cells, MTII-stimulated cAMP, LANCE TR-FRET;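 active = inhibition above its plate's cutoff, the mean of tested wells on that plate plus 3 SD, cut at about 29% in these data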;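 note: 0% = Melanotan II alone and 100% = Melanotan II plus saturating MCL0020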
# Target sequence (P32245 whole entry, looked up): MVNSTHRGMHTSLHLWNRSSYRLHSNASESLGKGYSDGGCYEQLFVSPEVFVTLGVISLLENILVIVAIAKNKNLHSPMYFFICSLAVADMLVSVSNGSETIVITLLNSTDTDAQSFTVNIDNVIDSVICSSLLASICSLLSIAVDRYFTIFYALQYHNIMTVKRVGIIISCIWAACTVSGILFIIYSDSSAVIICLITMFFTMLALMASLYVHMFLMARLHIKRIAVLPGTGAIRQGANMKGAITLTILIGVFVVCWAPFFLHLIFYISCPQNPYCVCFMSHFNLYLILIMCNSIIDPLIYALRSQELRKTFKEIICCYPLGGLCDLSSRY
#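 Material: human MC4R-expressing U2OS cells. Probe or stimulus: Melanotan II challenge. Dosing: 6.5 µM single dose. Times: 30-min compound, 1-h challenge, 1-h detection, room temperature. Technique: TR-FRET with Eu-cAMP and labeled anti-cAMP, 671 nm. Replication: singlicate.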
# MC4R ag barr = MC4R agonists recruiting beta-arrestin, primary screen, cell-based, luminescence, agonist arm of biased-ligand search | U2OS MC4R beta-arrestin complementation; percent of melanotan II response, DMSO zero | actives 0.98% (n = 360,000) | Melanocortin receptor 4 (Homo sapiens), P32245 | AID 540308, 2011 | activation, % at 8.9 µM;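 active = activation above a per-plate cutoff, the mean activation of sample wells on that plate plus 3 SD, cut at about 8% in these data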
# EBI2 block = EBI2 receptor antagonists, beta-arrestin recruitment, primary screen, cell-based, luminescence, 7a,25-OHC stimulation, uHTS. G-protein coupled receptor 183 (Homo sapiens), P32249. 7a,25-OHC stimulated. inhibition, % at 5 µM. actives 0.81% (n = 360,000). AID 651636, 2012; in the data active = inhibition above about 38%;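 note: enzyme fragment complementation signal reports receptor beta-arrestin coupling in cells; 0% = agonist plus DMSO wells and 100% = wells without agonist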
# cAMP nonselect = nonselective cAMP signaling inhibitors, parental cells, counter-screen for MC4R biased antagonist project, cell-based, TR-FRET, U2OS, forskolin, triplicate. actives 26% (n = 1,600). AID 602193, 2012. inhibition, % at 6.5 µM. LANCE TR-FRET. shares compounds with MC4R antag cAMP;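 active = mean inhibition over triplicates above the low-control well mean plus 3 SD, set per campaign, cut at about 13% in these data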;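 note: signal is single emission at 671 nm which falls as cellular cAMP rises; 0% = forskolin-stimulated wells and 100% = buffer without forskolin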
# MC4R cAMP antag = MC4R cAMP antagonists, retest, confirmation, cell-based, TR-FRET; shares compounds with MC4R antag cAMP; MC4R-expressing cells, MTII-stimulated cAMP; inhibition, % at 6.5 µM; actives 27% (n = 1,600); in the data active = inhibition above about 29%;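 note: 0% = agonist stimulated wells alone and 100% = agonist stimulated wells plus saturating reference antagonist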
# * hit, by the source's call; nt = no result given; + = active, no number. Hits are enriched below; roughly 2.8% of the tested compounds scored in any of these assays.
SMILES,m5-HT2A agonist,MC4R antag cAMP,MC4R ag barr,EBI2 block,cAMP nonselect,MC4R cAMP antag
CC(=O)c1ccc(S(=O)(=O)NC2CCCCCCC2)cc1,-1,35*,1,-4,-4,-16
O=C(c1ccccc1)C(CCC(CN1CCOCC1)C(=O)c1ccccc1)CN1CCOCC1 (stereo not given),-9,41*,-1,30,-4,-2
COc1ccc2[nH]c(C)c(CCN(Cc3cccs3)C(=S)Nc3ccccc3)c2c1,8,6,0,8,nt,nt
COc1cc(C(=S)N2CCOCC2)ccc1OS(=O)(=O)c1ccccc1[N+](=O)[O-],-3,33*,-1,-7,-1,-5
CCN(CC)S(=O)(=O)c1ccc2nnn(O)c2c1,3,0,-2,-10,nt,nt
Cc1c(N=C2SCC(=O)N2/N=C\c2ccc(Br)cc2)c(=O)n(-c2ccccc2)n1C,3,31*,0,5,-4,-22
CS(=O)(=O)c1ccc(C(=O)OCC(=O)N2CCOCC2)cc1[N+](=O)[O-],5,14,-2,-1,nt,nt
COc1ccc(-c2nc(CS(=O)(=O)CC(=O)NCCCN3CCOCC3)c(C)o2)cc1,-1,8,-3,-2,nt,nt
COC(=O)c1c(N2C(=O)[C@H]3[C@@H](C2=O)[C@]2(C(=O)Nc4c2ccc(C)c4C)N2CCC[C@@H]32)sc(C)c1C,-1,33*,2,-7,3,14
O=C(Nc1nonc1-c1ccc(F)cc1)c1ccco1,1,-3,-1,8,nt,nt
COC(=O)CSc1nnc(-c2ccc(NS(=O)(=O)c3ccccc3)cc2)o1,2,68*,0,-14,12,37*
COC(=O)c1ccc(CNC(=O)C2CCC(=O)N(CCc3ccccn3)C2)cc1 (stereo not given),1,0,0,0,nt,nt
O=C(O)c1ccccc1-c1c2cc(I)c(=O)c(I)c-2oc2c(I)c(O)c(I)cc12,-9,+,-3,27,105*,164*
CCn1c2ccccc2c2cc(/C=N/NC(=O)c3ccc(O)cc3)ccc21,-5,29*,5,11,6,9
Cc1ccc(-c2csc3nc(SCC(=O)N(C)C)n(Cc4ccccc4)c(=O)c23)cc1,-2,0,3,4,nt,nt
COc1ccc(OCCSc2nnc(CCNC(=O)c3ccc(Cl)c(Cl)c3)n2C)cc1,-1,23,2,12,nt,nt
CCCNC(=O)C1(C)CCCN(C(=O)/C=C/c2ccccc2)C1 (stereo not given),-2,3,-1,-3,nt,nt
O=C(CNS(=O)(=O)c1ccccc1)NNC(=O)C(Cl)Cl,-1,29*,-2,-9,-5,-13
Cc1cc(C)cc(-n2c(SCC(=O)Nc3cccc(S(=O)(=O)NC4=NCCCCC4)c3)nc3ccccc3c2=O)c1,3,29*,2,12,2,4
O=C(COC(=O)CNC(=O)c1ccco1)Nc1ncc(Cl)cc1Cl,-5,7,0,1,nt,nt
Cc1nnc(SCC(=O)NNC(=O)c2ccc(F)cc2)n1Cc1ccccc1,-8,4,-1,2,nt,nt
O=C(COC(=O)c1ccc(NS(=O)(=O)c2cccs2)cc1O)Nc1nc2ccccc2s1,7,31*,1,3,5,5
O=C(COC(=O)c1nc(Cl)c(Cl)c(Cl)c1Cl)c1ccc[nH]1,-13,39*,-3,-33,11,37*
O=C(Nc1cc(N2CCCCC2)ncn1)c1ccccc1,3,9,-1,19,nt,nt
COC(=O)C[C@@H]1CC[C@@H](NS(=O)(=O)c2cccc(OC)c2)[C@@H](CO)O1,-1,nt,nt,-9,nt,nt
SMILES,m5-HT2A agonist,MC4R antag cAMP,MC4R ag barr,EBI2 block,cAMP nonselect,MC4R cAMP antag
CC(=O)c1c(C)[nH]c(C(=O)CN2CCN(S(=O)(=O)c3ccccc3[N+](=O)[O-])CC2)c1C,4,15,0,13,nt,nt
C[C@H]1CN(CCc2ccccc2)C(=O)[C@@H]1CC(=O)Nc1ccccc1,-2,5,-3,12,nt,nt
Cc1cccc2c(C(=O)N3CCCCC3)cc(-c3ccccc3)nc12,-4,12,-1,20,nt,nt
CCCCNc1c(-c2cccc(-c3ccc(OC)cc3)c2)nc2cc(C)ccn12,-5,34*,0,0,30*,56*
CCOC(=O)c1sc(=S)[nH]c1C,-1,43*,-3,-3,10,31*
O=C(OC1CCOC1=O)c1ccc(Cl)c(S(=O)(=O)N2CCCCC2)c1 (stereo not given),-2,34*,1,-8,11,11
Cc1ccc(S(=O)(=O)N2C[C@H]3[C@H]4C(=O)N(Cc5ccccc5)C(=O)[C@H]4CC(=O)[C@H]3[C@@H]2c2ccccc2Cl)cc1,-1,nt,nt,7,nt,nt
CC1CCN(S(=O)(=O)c2cnc(Cl)c(Br)c2)CC1,3,41*,0,-9,15*,41*
CC(C)(C)S(=O)N1Cc2cc(CO)ccc2[C@H]1CCO (stereo not given in full),2,0,0,-4,nt,nt
O=C(NCCc1ccccc1)c1nccc2ccccc12,-2,4,-1,3,nt,nt
CNC(=O)NC(=O)C(C)OC(=O)c1c2c(nc3ccccc13)/C(=C/c1cccs1)CC2 (stereo not given),3,30*,8,16,4,17
COc1ccc(/C=N/NC(=O)CCn2c3ccccc3c3ccccc32)cc1OC,1,29*,1,2,-4,-18
O=C(CSc1nnc(NC(=O)c2cccc(F)c2)s1)NC1CCCC1,1,9,-2,-14,nt,nt
Nc1ccc(S(=O)(=O)NN=Cc2ccccc2[N+](=O)[O-])cc1,2,2,0,5,nt,nt
COc1cccc(/C=C/C2=CC(C)(C)NC(=S)N2)c1,1,29*,-2,-11,-3,-10
O=C(COc1ccc2ccccc2c1)Nc1cccc2cccnc12,-4,-2,-3,-2,nt,nt
CN(C)S(=O)(=O)c1ccc(C(=O)OCc2nnc(-c3ccccc3)o2)cc1,-2,16,0,-6,nt,nt
COc1cccc(NC(=O)C(=O)c2cn(CC(=O)N3CCCC3)c3ccccc23)c1,9,-1,-2,5,nt,nt
Cc1cc(C)c2c(=O)n3c(nc2c1)C(Cc1ccccc1)NC(=O)c1cccnc1-3 (stereo not given),-4,5,-1,20,nt,nt
O=C(CNC(=O)c1ccc(Br)cc1)NCC(=O)OCC(=O)c1ccccc1,4,42*,-1,-6,14*,10
O=C(CNC(=O)c1ccccc1)OCC(=O)N1N=C(c2ccc(Cl)cc2)CC1c1ccco1 (stereo not given),1,2,-2,-13,nt,nt
O=C1CNC(=O)/C1=C/c1ccc(Br)cc1,-3,32*,0,3,1,-6

# Screens (PubChem BioAssay)
